ChEMBL document CHEMBL1153722, “Design, synthesis, and characterization of peptide-based rab geranylgeranyl transferase inhibitors” (J Med Chem, 2009)
Peptide text beside a SMILES is read from it. * marks the point of attachment. Hydrocinnamoyl = O=C(CCc1ccccc1)*; Undecanoyl = CCCCCCCCCCC(=O)*; Cbz = O=C(OCc1ccccc1)*; NHNH2 = NN*; NHOH = ON*

organism: Rattus norvegicus; test: Inhibition of rat recombinant Rab geranylgeranyltransferase at 100 uM in presence of canine Rab7 and rat REP1 NBD-FPP based continuous fluorimetric assay
Summary of the method: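 Continuous fluorometric assay in 96/384-well format: 3 μM Rab7, 3 μM REP1, 9 μM NBD-FPP and 400 nM RabGGTase, with or without inhibitor. […] IC50 was calculated from three independent measurements.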

Question: Which inhibition does the source give for `O=C(N[C@H](Cc1cnc[nH]1)C(=O)N[C@@H](Cc1ccc(O)cc1)C(=O)N[C@@H](Cc1ccccc1)C(=O)O)OCc1ccc(OCc2ccccc2)cc1` here?
Answer: The inhibition was 47%.

Question: For `CCCCCCCCCCCCCC(=O)N[C@@H](Cc1ccc(O)cc1)C(=O)N[C@@H](Cc1ccc(O)cc1)C(=O)N[C@@H](Cc1ccc(O)cc1)C(=O)Nc1ccc(N2CCOCC2)cc1`, which inhibition is on record?
Answer: The inhibition was 94%.

Question: With `O=C(CNC(=O)C1CCCN1C(=O)/C=C/c1ccccc1)NC(Cc1ccccc1)C(=O)NCc1ccc(F)cc1F` (centres undefined) as the molecule, how does the inhibition read?
Answer: The inhibition was 54%.

Question: How did the inhibition turn out when `O=C(CNC(=O)[C@H](Cc1ccc(O)cc1)NC(=O)c1ccc(F)cc1)N[C@@H](Cc1ccc(O)cc1)C(=O)O` was run?
Answer: Its inhibition is 90%.

Question: For `CC(=O)Nc1cc(C(=O)N2CCC[C@H]2C(=O)N[C@@H](C(=O)N[C@@H](CCC(=O)O)C(=O)NC2CCCCC2)C(C)C)ccc1[N+](=O)[O-]`, which inhibition is on record?
Answer: Its inhibition is 117%.

Question: How did the inhibition turn out when `CCCCCCCCCCC(=O)N[C@@H](Cc1c[nH]cn1)C(=O)N[C@@H](Cc1c[nH]cn1)C(=O)N[C@@H](CO)C(=O)NO` (Undecanoyl-His-His-Ser-{NHOH}) was run?
Answer: The inhibition was 78%.

Question: Which inhibition does the source give for `O=C(CNC(=O)[C@H](Cc1ccccc1)NC(=O)c1coc(-c2ccccc2)n1)N[C@@H](CO)C(=O)Nc1cncs1` here?
Answer: The inhibition was 116%.

Question: Which inhibition does the source give for `CCCCCCCCCCCOc1ccc(C(=O)N[C@@H](Cc2ccc(O)cc2)C(=O)N[C@@H](Cc2ccc(O)cc2)C(=O)N[C@@H](Cc2ccc(O)cc2)C(=O)NC2CCCCC2)cc1` here?
Answer: The inhibition was 91%.

Question: How did the inhibition turn out when `NNC(=O)[C@H](CCC(N)=O)NC(=O)[C@H](Cc1ccccc1)NC(=O)[C@H](CO)NC(=O)CCc1ccccc1` (Hydrocinnamoyl-Ser-Phe-Gln-NHNH2) was run?
Answer: The inhibition was 104%.

Question: With `COC(=O)[C@H](CC(C)C)NC(=O)[C@H](CO)NC(=O)[C@H](Cc1ccccc1)NC(=O)CCc1ccccc1` as the molecule, how does the inhibition read?
Answer: The inhibition was 69%.

Question: Which inhibition does the source give for `CCCCCc1ccc(CCC(=O)N[C@H](Cc2cnc[nH]2)C(=O)N[C@@H](Cc2ccc(O)cc2)C(=O)N[C@@H](Cc2ccccc2)C(=O)O)cc1` here?
Answer: The inhibition was 10%.

Question: With `CCCCCCCCCCCCCCCCNC(=O)[C@H](CC1CCCC1)NC(=O)[C@H](CCC(N)=O)NC(=O)[C@@H](NC(=O)CCC(O)CBr)[C@@H](C)O` (some centres undefined) as the molecule, how does the inhibition read?
Answer: Its inhibition is 75%.

Question: `CCCCCCCCCCOc1ccc(C(=O)N[C@@H](Cc2c[nH]c3ccccc23)C(=O)N[C@@H](Cc2c[nH]cn2)C(=O)N[C@@H](Cc2c[nH]cn2)C(=O)OC)cc1` was tested. Which inhibition did it give?
Answer: Its inhibition is 56%.

Question: With `CCCCCCCCCCCOc1ccc(C(=O)N[C@@H](Cc2c[nH]cn2)C(=O)N[C@@H](Cc2c[nH]cn2)C(=O)N[C@@H](Cc2c[nH]cn2)C(N)=O)cc1` as the molecule, how does the inhibition read?
Answer: The inhibition was 32%.

Question: `CCCCCCCCCCC(=O)N[C@@H](Cc1c[nH]cn1)C(=O)N[C@@H](Cc1c[nH]cn1)C(=O)N[C@@H](CO)C(=O)Nc1ccccn1` was tested. Which inhibition did it give?
Answer: Its inhibition is 61%.

Question: For `NCCOC(=O)[C@H](Cc1ccc(O)cc1)NC(=O)CCNC(=O)[C@H](Cc1c[nH]cn1)NC(=O)OCc1ccccc1`, which inhibition is on record?
Answer: The inhibition was 100%.

Question: With `CCCCCCCCCCC(=O)N[C@@H](Cc1c[nH]cn1)C(=O)N[C@@H](Cc1ccccc1)C(=O)N[C@@H](Cc1ccc(O)cc1)C(=O)Nc1ccccc1N` as the molecule, how does the inhibition read?
Answer: The inhibition was 34%.

Question: Which inhibition does the source give for `Cc1nc(C)c(C(=O)OC[C@H](NC(=O)[C@H](Cc2ccccc2)NC(=O)[C@H](CO)NC(=O)c2coc(-c3ccccc3)n2)C(=O)O)o1` here?
Answer: Its inhibition is 84%.

Question: For `COC(=O)[C@H](Cc1ccc(O)cc1)NC(=O)CNC(=O)[C@H](C)NC(=O)/C=C/c1ccc(F)cc1`, which inhibition is on record?
Answer: The inhibition was 79%.

Question: Which inhibition does the source give for `O=C(N[C@@H](Cc1c[nH]cn1)C(=O)N[C@@H](Cc1ccc(O)cc1)C(=O)N[C@@H](Cc1ccccc1)C(=O)O)OCc1ccccc1` (Cbz-His-Tyr-Phe-OH) here?
Answer: The inhibition was 39%.

Question: How did the inhibition turn out when `CCCCCCCCCCCOc1ccc(C(=O)N[C@@H](Cc2c[nH]cn2)C(=O)N[C@@H](Cc2c[nH]cn2)C(=O)N[C@@H](Cc2c[nH]cn2)C(=O)OC)cc1` was run?
Answer: Its inhibition is 87%.

Question: Which inhibition does the source give for `CCCCCCCCCCC(=O)N[C@@H](Cc1c[nH]cn1)C(=O)N[C@@H](Cc1c[nH]cn1)C(=O)N[C@@H](CO)C(=O)OC` (Undecanoyl-His-His-Ser-OMe) here?
Answer: The inhibition was 77%.

Question: How did the inhibition turn out when `CC(=O)Nc1cc(C(=O)N2CCC[C@H]2C(=O)N[C@@H](C(=O)N[C@@H](CCC(=O)O)C(N)=O)C(C)C)ccc1[N+](=O)[O-]` was run?
Answer: Its inhibition is 111%.

Question: With `O=C(N[C@@H](Cc1cnc[nH]1)C(=O)N[C@@H](Cc1ccccc1)C(=O)N[C@@H](Cc1ccc(O)cc1)C(=O)O)OCc1ccc([N+](=O)[O-])cc1` as the molecule, how does the inhibition read?
Answer: The inhibition was 61%.
